Here are results for one molecule from ChEMBL document CHEMBL4825764, “Flavonoid Monomers as Potent, Nontoxic, and Selective Modulators of the Breast Cancer Resistance Protein (ABCG2)” (J Med Chem, 2021).

Holding throughout (format): cell-based
The species named for data set [1] is Homo sapiens. Briefly: Selectivity index, ratio of EC50 for inhibition of P-gp (unknown origin) expressed in LCC6MDR cells assessed as reversal of paclitaxel resistance to EC50 for inhibition of BCRP (unknown origin) transfected in HEK293/R2 cells assessed as reversal of topotecan resistance. In short, it runs like this: (§1)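 Selectivity index is the EC50 against the other transporter's line divided by the EC50 in the BCRP line. All values come from 5-day MTS reversal assays. These use topotecan in HEK293/R2 (0–2000 nM) or MCF7-MX100 (0–100 μM), doxorubicin in 2008/MRP1, and paclitaxel in LCC6MDR, each with modulator at 0–1000 nM.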

For data set [2], the species on record is Homo sapiens. The experiment in a line: Selectivity index, ratio of EC50 for inhibition of P-gp (unknown origin) expressed in LCC6MDR cells assessed as reversal of paclitaxel resistance to EC50 for Inhibition of BCRP (unknown origin) expressed in MCF7/MX100 cells assessed as reversal of topotecan resistance. In short, it runs like this:
as §1

Another data set deals with 2008. The experiment in a line: Selectivity index, ratio of EC50 for inhibition of MRP1 (unknown origin) expressed in 2008/MRP1 cells assessed as reversal of doxorubicin resistance to Inhibition of BCRP (unknown origin) expressed in MCF7/MX100 cells assessed as reversal of topotecan resistance. As to conditions: Homo sapiens; call rule not given here. In short, it runs like this: as §1
The species entered for data set [3] is Homo sapiens. The experiment in a line: Selectivity index, ratio of EC50 for inhibition of MRP1 (unknown origin) expressed in 2008/MRP1 cells assessed as reversal of mitoxantrone resistance to EC50 for inhibition of BCRP (unknown origin) expressed in HEK293/R2 cells assessed as reversal of mitoxantrone resistance. In short, it runs like this: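 Selectivity index is the EC50 in 2008/MRP1 or LCC6MDR divided by the EC50 in HEK293/R2. All three lines were measured by 5-day mitoxantrone co-incubation with modulator, with MTS/PMS read-out at 490 nm.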

Data set [4] addresses T1, Broad substrate specificity ATP-binding cassette transporter ABCG2 (Homo sapiens, UniProt Q9UNQ0).
T1 sequence (Q9UNQ0 whole entry): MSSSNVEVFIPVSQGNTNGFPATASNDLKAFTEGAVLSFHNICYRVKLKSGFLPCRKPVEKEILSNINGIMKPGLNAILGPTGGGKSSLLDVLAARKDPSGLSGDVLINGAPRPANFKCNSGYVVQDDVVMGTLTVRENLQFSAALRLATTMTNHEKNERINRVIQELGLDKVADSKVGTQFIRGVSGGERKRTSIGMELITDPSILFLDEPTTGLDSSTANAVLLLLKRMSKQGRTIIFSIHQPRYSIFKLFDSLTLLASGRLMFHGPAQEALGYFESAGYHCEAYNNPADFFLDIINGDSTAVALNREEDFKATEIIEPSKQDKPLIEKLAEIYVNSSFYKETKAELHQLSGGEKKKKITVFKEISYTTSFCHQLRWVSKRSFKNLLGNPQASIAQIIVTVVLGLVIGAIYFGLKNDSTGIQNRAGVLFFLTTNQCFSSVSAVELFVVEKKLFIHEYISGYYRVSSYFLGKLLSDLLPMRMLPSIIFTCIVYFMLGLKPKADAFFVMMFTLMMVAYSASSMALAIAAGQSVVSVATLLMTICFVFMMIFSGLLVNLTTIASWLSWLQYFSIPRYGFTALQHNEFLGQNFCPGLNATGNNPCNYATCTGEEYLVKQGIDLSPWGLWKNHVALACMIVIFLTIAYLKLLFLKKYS
The experiment in a line: Inhibition of BCRP (unknown origin) expressed in wild type HEK293/pcDNA3.1 cells assessed as increase in intracellular topotecan accumulation at 1 to 2 uM after 2 hrs in presence of topotecan by flow cytometry analysis relative to control. The settings on record: hek293, 2 h, dose 1-2 µM. An outline of the steps: (§2)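 5 × 10^5 HEK293/pcDNA3.1 or HEK293/R2 cells in 1 mL were incubated 2 hr at 37 °C with 50 μM topotecan or 5 μM mitoxantrone plus 1 or 2 μM modulator, with DMSO as the vehicle control. Cells were washed in cold PBS and resuspended in FACS buffer. Flow cytometry read FL1 (topotecan) or FL4 (mitoxantrone) over 50,000 events, normalized to wild-type cells.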
(In general: Flow cytometry measures light scatter and fluorescence of single cells or particles in a stream.)

For data set [5], the target named is T1, Broad substrate specificity ATP-binding cassette transporter ABCG2. The experiment in a line: Inhibition of BCRP (unknown origin) expressed in wild type HEK293/pcDNA3.1 cells assessed as increase in intracellular mitoxantrone accumulation at 1 to 2 uM after 2 hrs in presence of mitoxantrone by flow cytometry analysis relative to control. As to conditions: hek293, 2 h, dose 1-2 µM. An outline of the steps:
as §2

For data set [6] the target is unchanged. The experiment in a line: Inhibition of BCRP (unknown origin) expressed in wild-type HEK293 cells mediated mitoxantrone efflux assessed as intracellular mitoxantrone level at 2 uM preincubated with mitoxantrone for 1 hr followed by compound addition and measured upto 150 mins by flow cytometry analysis. The settings on record: hek293, 2.5 h. An outline of the steps: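 Cells were preloaded with 5 μM mitoxantrone for 1 hr at 37 °C, washed, then kept in drug-free medium with or without 2 μM modulator. Cells were harvested at 0, 30, 60, 90, 120 and 150 min and intracellular mitoxantrone read by flow cytometry (FL4). Level is expressed as % of the 0-min value.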

As to `COC(=O)c1cccc(COc2c(-c3ccc(OCCCCc4cn(Cc5ccccc5)nn4)cc3)oc3ccccc3c2=O)c1`, the Ratio EC50 was determined as 96 in the data set filed under Homo sapiens [1], 112 in the data set listed under Homo sapiens [2], 167 in the data set on 2008 and 68 in the data set listed under Homo sapiens [3]. The “inhibition (INH)” value in data set [4], in data set [5] and in data set [6] was “Not Active” in each case.
